Converted amounts (≈) assume the structure as drawn.
How the values were obtained:
Human alphaherpesvirus 1 [1] = assay: Antiviral activity against HSV1 TK- KOS ACV-induced cytopathogenicity in E6SM cells; assay type: functional; conditions: Human alphaherpesvirus 1, KOS
Coxsackievirus B4 = assay: Antiviral activity against Coxsackie virus B4-induced cytopathogenicity in Vero cells; assay type: functional; conditions: Enterovirus B
L1210 = assay: Antiproliferative activity against mouse L1210 cells; assay type: functional, cell-based
Procedure, shortened: (§1)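 Suspension cells seeded at 50 × 10³ cells/well with a range of test compound concentrations. Cell number counted with a Coulter counter after 2 days (L1210) or 3 days (Molt4/C8, CEM). IC50 is the concentration that cuts cell growth by 50% versus untreated controls, read from plots of cell number (% of control) against concentration.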

WI-38 = assay: Antiproliferative activity against human WI38 cells after 72 hrs by MTT assay; assay type: functional, cell-based; conditions: WI-38, 72 h
Procedure, shortened: (§2)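 Monolayers grown in DMEM with 10% FBS, 2 mM L-glutamine and penicillin/streptomycin at 37 °C, 5% CO2. Seeded at 1 × 10⁴–3 × 10⁴ cells/mL on day 0. Compounds from 0.04 M DMSO stocks added at five 10-fold dilutions (10⁻⁸–10⁻⁴ M final), with matched DMSO controls, for 72 h. MTT added for 4 h, formazan dissolved in DMSO, absorbance read at 570 nm. Percentage growth calculated against time-zero and untreated OD. IC50 is 50% inhibition of proliferation.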

Sindbis virus = assay: Antiviral activity against Sindbis virus-induced cytopathogenicity in Vero cells; assay type: functional
[2] = Antiproliferative activity against human Molt4/C8 cells; assay type: functional, cell-based; conditions: MOLT-4; procedure, shortened: as §1
CCRF-CEM = assay: Antiproliferative activity against human CEM cells; assay type: functional, cell-based; procedure, shortened: as §1
[3] = Cytotoxicity against E6SM cells; assay type: cell-based; conditions: human
Procedure, shortened: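 Cells seeded at 5 × 10³ cells/well and exposed to medium containing a range of test compound concentrations. After 3 days at 37 °C, cell morphology examined microscopically. Reported as minimum cytotoxic concentration (MCC), the concentration causing a microscopically detectable alteration of normal cell morphology.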

Human alphaherpesvirus 2 = assay: Antiviral activity against HSV2 G-induced cytopathogenicity in E6SM cells; assay type: functional; conditions: Human alphaherpesvirus 2, G
Human alphaherpesvirus 1 [4] = assay: Antiviral activity against HSV1 KOS-induced cytopathogenicity in E6SM cells; assay type: functional; conditions: Human alphaherpesvirus 1, KOS
MCF7 = assay: Antiproliferative activity against human MCF7 cells after 72 hrs by MTT assay; assay type: functional, cell-based; conditions: MCF7, 72 h; procedure, shortened: as §2
[5] = system: Vesicular stomatitis virus; assay: Antiviral activity against in Vesicular stomatitis virus-induced cytopathogenicity in E6SM cells; assay type: functional
HeLa = assay: Antiproliferative activity against human HeLa cells after 72 hrs by MTT assay; assay type: functional, cell-based; procedure, shortened: as §2
SW-620 = assay: Antiproliferative activity against human SW620 cells after 72 hrs by MTT assay; assay type: functional, cell-based; conditions: SW-620, 72 h; procedure, shortened: as §2
MIA PaCa-2 = assay: Antiproliferative activity against human MiaPaCa2 cells after 72 hrs by MTT assay; assay type: functional, cell-based; conditions: Homo sapiens, MIA PaCa-2, 72 h; read-out: IC50; procedure, shortened: as §2
Punta Toro virus = assay: Antiviral activity against Punta Toro virus-induced cytopathogenicity in Vero cells; assay type: functional
[6] = system: Vesicular stomatitis virus; assay: Antiviral activity against in Vesicular stomatitis virus- induced cytopathogenicity in HeLa cells; assay type: functional
HEp-2 = assay: Antiproliferative activity against human Hep2 cells after 72 hrs by MTT assay; assay type: functional, cell-based; conditions: HEp-2, 72 h; procedure, shortened: as §2

SMILES	MIC (Human alphaherpesvirus 1 [1])	MIC (Coxsackievirus B4)	IC50 (L1210)	IC50 (WI-38)	MIC (Sindbis virus)	IC50 [2]	IC50 (CCRF-CEM)	MCC ([3]; read-out: MCC)	MIC (Human alphaherpesvirus 2)	MIC (Human alphaherpesvirus 1 [4])	IC50 (MCF7)	MIC [5]	IC50 (HeLa)	IC50 (SW-620)	IC50 (MIA PaCa-2)	MIC (Punta Toro virus)	MIC [6]	IC50 (HEp-2)	MCC ([3]; read-out: MIC)
C=CCc1cn(C/C=C2\OC(=O)C(OCc3ccccc3)=C2OCc2ccccc2)c(=O)[nH]c1=O	> 8 µM	24 µM (≈ 11.3 µg/mL)	20 µM	10.4 µM	24 µM (≈ 11.3 µg/mL)	20 µM	20 µM	40 µM	> 8 µM	> 8 µM	4.7 µM	> 8 µM	2.9 µM	2.7 µM	5 µM	> 40 µM	24 µM (≈ 11.3 µg/mL)	4.7 µM	
O=C1O/C(=C\Cn2cc(-c3ccco3)c(=O)[nH]c2=O)C(OCc2ccccc2)=C1OCc1ccccc1	> 6.4 µM	> 6.4 µM	6.8 µM	1.8 µM	> 6.4 µM	6.6 µM	7 µM	32 µM	> 6.4 µM	> 6.4 µM	2 µM	> 6.4 µM	2 µM	2.4 µM	1.6 µM	> 6.4 µM	> 6.4 µM	2.2 µM	
O=C1O/C(=C\Cn2cc(-c3ccc(Br)o3)c(=O)[nH]c2=O)C(OCc2ccccc2)=C1OCc1ccccc1	> 70 µM	> 70 µM	115 µM	16 µM	> 70 µM	125 µM	134 µM	347 µM	> 70 µM	> 70 µM	29 µM	70 µM (≈ 40.4 µg/mL)	24 µM	49 µM	27 µM	> 70 µM	70 µM (≈ 40.4 µg/mL)	28 µM	
C=C=Cc1cn(C/C=C2\OC(=O)C(OCc3ccccc3)=C2OCc2ccccc2)c(=O)[nH]c1=O	> 8 µM	> 200 µM	> 250 µM	> 100 µM	> 200 µM	> 250 µM	> 250 µM	40 µM	> 8 µM	> 8 µM	77 µM	8 µM (≈ 3.76 µg/mL)	> 100 µM	> 100 µM	> 100 µM	> 200 µM	> 40 µM	> 100 µM	
Nc1ncnc2c1ncn2C[C@H](O)CO [(S)-DHPA]		> 500 µM			> 500 µM											300 µM (≈ 62.8 µg/mL)	> 500 µM		
Nc1nc2c(ncn2COCCO)c(=O)[nH]1 [ACYCLOVIR]	60 µM (≈ 13.5 µg/mL)								0.8 µM (≈ 0.18 µg/mL)	0.48 µM (≈ 0.108 µg/mL)		> 500 µM							> 500 µM
O=c1[nH]c(=O)n([C@H]2C[C@H](O)[C@@H](CO)O2)cc1/C=C/Br [BRIVUDINE]	300 µM (≈ 99.9 µg/mL)	> 500 µM			> 500 µM				300 µM (≈ 99.9 µg/mL)	0.48 µM (≈ 0.16 µg/mL)		> 500 µM				> 500 µM	> 500 µM		> 500 µM
Nc1nc2c(ncn2COC(CO)CO)c(=O)[nH]1 [GANCICLOVIR]	0.8 µM (≈ 0.204 µg/mL)								0.096 µM (≈ 0.0245 µg/mL)	0.096 µM (≈ 0.0245 µg/mL)		> 100 µM							> 100 µM
NC(=O)c1ncn([C@@H]2O[C@H](CO)[C@@H](O)[C@H]2O)n1 [RIBAVIRIN]	500 µM (≈ 122 µg/mL)	> 500 µM			100 µM (≈ 24.4 µg/mL)				300 µM (≈ 73.3 µg/mL)	500 µM (≈ 122 µg/mL)		> 500 µM				300 µM (≈ 73.3 µg/mL)	100 µM (≈ 24.4 µg/mL)		> 500 µM

— ChEMBL document CHEMBL1144557, “The novel C-5 aryl, alkenyl, and alkynyl substituted uracil derivatives of L-ascorbic acid: synthesis, cytostatic, and antiviral activity evaluations” (Bioorg Med Chem, 2007)
